This is one part of a sample in which hits are shown more often than they occur.
HSF-1 act: increases HSF-1 driven luciferase reporter signal. NIH3T3-HGL HSF-1 luciferase reporter, MG132, 8 h; 100% = twice DMSO control signal. activation, % at 9 µM. 1.7% of 300,000 active;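 active = mean replicate activation of at least 50% with a set share of replicates each reaching 50%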;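 also: 0% = median of the neutral control wells and 100% = twice that signal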
HSF1 inh: HSF1 inhibition | AID 2098 | 0.77% of 300,000 active | NIH3T3-HGL HSE-luciferase, MG132-induced, luminescence 8 h; stronger effect = lower value | activity change, negative = inhibition, % at 7.5 µM (by protocol);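 active = more than half of replicate wells show activity change below -50%, luminescence cut by over half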;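 also: luciferase reports HSF-1 transcriptional activity via heat shock element; 0% = median of DMSO wells and -100% = zero luminescence signal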
Lmaj promast: reduces viability of Leishmania major promastigotes; 9% of 200,000 active; inhibition, % at 10 µM; resazurin fluorescence viability; in the data active = inhibition above about 50%;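 also: promastigotes grown with compound for 44 hours at 28 °C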
T cruzi repl: T. cruzi replication inhibition; T. cruzi beta-gal in NIH3T3, luminescence, 90 h; inhibition, % (concentration not given with the values); 1.4% of 300,000 active; AID 1885;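 active = mean inhibition across valid replicates above about 55%, limit read from the data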;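 also: signal also drops with host cell toxicity which is not excluded here; 0% = plate median of DMSO wells and 100% = zero luminescence signal; higher percent means less beta-gal luminescence so fewer parasites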
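System – NIH/3T3 host cells with β-galactosidase reporter T. cruzi · Doses – single 50 nL compound addition per well in DMSO · Reagent – 5000 T. cruzi trypomastigotes/well · Medium – Low-serum DMEM with 2% FBS · Timing – ≥90 h infection period, 3 h prior cell attachment · Evaluation – parasite load inhibition, % · Technique – GalScreen luminescence, 60 min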
Hsp70 act: switches on Hsp70 transcription; HeLa Hsp70 promoter luciferase reporter, luminescence; scaled: vehicle 0, proteasome-inhibitor control 100%; activation, % at 10 µM; 0.04% of 200,000 active;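 active = activation above the mean across all tested compounds plus 3 SD, cutoff set per campaign, cut at about 5.5% in these data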;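 also: 100% = MG132 at 30 µM as the positive control and 0% = DMSO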
Numbers without * were called inactive.

Results for COc1cc2c(cc1OC)-c1cc(Nc3ccc4c(c3)OCCO4)nc(=O)n1CC2 ?
HSF-1 act: -75.4; HSF1 inh: -71.6*; Lmaj promast: 8.3; T cruzi repl: 14.0; Hsp70 act: -0.2

What do the screens show for `Cc1ccc(OCC(O)CN2CCN(CC(O)COC(C)C)CC2)c(C(C)(C)C)c1` (stereo not given)?
HSF-1 act: 0.8; HSF1 inh: -0.5; Lmaj promast: 77.2*; T cruzi repl: 24.7; Hsp70 act: -0.1

What do the screens show for `Cc1cc(C(=O)CN2CCC(C)CC2)c(C)n1-c1ccc(F)cc1`?
HSF-1 act: 13.7; HSF1 inh: 4.8; Lmaj promast: 91.4*; T cruzi repl: 31.9; Hsp70 act: -0.1

How did NC(=O)C1CCN(C(=O)CCSCc2ccc(Cl)c(Cl)c2)CC1 do in these assays?
HSF-1 act: 14.9; HSF1 inh: 1.8; T cruzi repl: -9.3

Results for O=C(c1ccccc1)c1ccc(OCCOCCN2CCN(Cc3ccccc3)CC2)cc1 ?
HSF-1 act: 4.4; HSF1 inh: 6.3; Lmaj promast: 56.1*; T cruzi repl: 51.1; Hsp70 act: -0.3

What do the screens show for `O=[N+]([O-])c1cccc2ccc(/C=C/c3ccc(F)cc3)nc12`?
HSF-1 act: 50.0; HSF1 inh: 30.4; Lmaj promast: 56.6*; T cruzi repl: 29.1; Hsp70 act: 0.0

What do the screens show for `CCC1(C)CC(CCNS(=O)(=O)c2ccc(C)cc2)(c2ccc(C)cc2)CCO1` (stereo not given)?
HSF-1 act: 22.3; HSF1 inh: 16.9; Lmaj promast: 51.8*; T cruzi repl: 31.0; Hsp70 act: -0.4

Results for C/C(=N\NC(=S)NC(C)C)c1ccccc1OC(F)F ?
HSF-1 act: 0.4; HSF1 inh: -16.4; Lmaj promast: -0.4; T cruzi repl: 6.7; Hsp70 act: 0.0

How did O=C(CNC(=O)c1ccccc1C(F)(F)F)N/N=C/c1cccs1 do in these assays?
HSF-1 act: -4.9; HSF1 inh: -4.2; T cruzi repl: -3.1

What do the screens show for `COCC(C)n1c(SCC(=O)NCCC2=CCCCC2)nc2ccccc2c1=O` (stereo not given)?
HSF-1 act: 11.9; HSF1 inh: 0.6; Lmaj promast: 92.5*; T cruzi repl: 18.1; Hsp70 act: -0.5

How did O=[N+]([O-])c1ccc(O)c(/C=N/Nc2ccc(Cl)nn2)c1 do in these assays?
HSF-1 act: 41.1; HSF1 inh: 33.8; Lmaj promast: 100.0*; T cruzi repl: 83.8*; Hsp70 act: 0.2

How did CC(=O)N1CCc2cc(Br)cc(S(=O)(=O)NCCCN3CCC(C)CC3)c21 do in these assays?
Lmaj promast: 98.6*; Hsp70 act: -0.1

What do the screens show for `O=C(Nc1nc2c(F)cc(F)cc2s1)C1CC1`?
HSF-1 act: 31.2; HSF1 inh: 7.2; T cruzi repl: 58.5*

Results for CCc1nc2ccc(C(=O)N3CCN(c4ccc([N+](=O)[O-])cc4)CC3)cc2nc1CC ?
HSF-1 act: 60.0*; HSF1 inh: 24.5; T cruzi repl: 17.7

How did CC(=O)Oc1ccc(-c2cccc(C(=O)OCC(=O)N(C)c3ccccc3)c2)cc1 do in these assays?
HSF-1 act: 90.1*; HSF1 inh: 49.5; Lmaj promast: 5.2; T cruzi repl: -12.1; Hsp70 act: -0.1

How did Cc1cc(C(=O)Nc2ccccc2N2CCCCC2)no1 do in these assays?
HSF-1 act: 1.5; HSF1 inh: -2.1; T cruzi repl: 10.3

Results for CSc1ccc(/C=C/C(=O)c2ccc(O)cc2)cc1 ?
HSF-1 act: 60.2*; HSF1 inh: 58.2; Lmaj promast: 40.3; T cruzi repl: 9.3; Hsp70 act: 0.0

Results for COc1cccc(/C=N/NC(=O)c2ccccc2N(Cc2ccccc2)S(=O)(=O)c2ccccc2)c1OC ?
HSF-1 act: 5.1; HSF1 inh: -4.8; Lmaj promast: 90.6*; T cruzi repl: 13.8; Hsp70 act: -0.1

How did COCCNC(=O)COc1ccc(Br)cc1Cl do in these assays?
HSF-1 act: 16.4; HSF1 inh: -4.2; Lmaj promast: 0.8; T cruzi repl: -15.2; Hsp70 act: -0.1

How did CC1=CC(C)(C)Nc2ccc(OC(=O)CCN3C(=O)c4ccccc4C3=O)cc21 do in these assays?
HSF-1 act: -1.0; HSF1 inh: -1.3; Lmaj promast: 78.7*; T cruzi repl: -14.5; Hsp70 act: -0.3

Results for O=C(N/N=C/c1ccncc1)c1cc([N+](=O)[O-])cc([N+](=O)[O-])c1 ?
HSF-1 act: 2.7; HSF1 inh: -1.4; Lmaj promast: 95.8*; T cruzi repl: 30.4; Hsp70 act: -0.3

How did Cc1onc(-c2ccccc2)c1C(=O)NC(=S)NNC(=O)c1ccc(O)cc1 do in these assays?
HSF-1 act: 2.9; HSF1 inh: 0.1; Lmaj promast: -0.1; T cruzi repl: -3.4; Hsp70 act: -0.3

How did COc1cccc(C(=O)N2CCN(C3CCN(Cc4ccccc4)CC3)CC2)c1 do in these assays?
Lmaj promast: 89.8*; Hsp70 act: -0.2

How did O=Cc1coc2c(ccc3ccccc32)c1=O do in these assays?
HSF-1 act: 7.9; HSF1 inh: 3.7; T cruzi repl: -14.8

Results for COC(=O)c1ccc(CN2CCN(Cc3ccc(F)cc3)C(CCO)C2)cc1 (stereo not given) ?
HSF-1 act: -6.4; HSF1 inh: -7.3; Lmaj promast: 59.2*; T cruzi repl: 13.4; Hsp70 act: -0.2

How did Cc1cc(C)c(NC(=O)C2CCCN(S(=O)(=O)c3c(C)noc3/C=C/N(C)C)C2)c(C)c1 (stereo not given) do in these assays?
HSF-1 act: -12.7; HSF1 inh: 0.6; T cruzi repl: -0.8

Results for CN(C)S(=O)(=O)c1ccc(C(=O)OCc2nnc(-c3ccccc3)o2)cc1 ?
HSF-1 act: 8.6; HSF1 inh: -1.5; T cruzi repl: 2.6

Results for O=Cc1ccccc1OCc1ccc2c(c1)OCO2 ?
HSF-1 act: 35.4; HSF1 inh: 3.9; T cruzi repl: -10.7

Results for COc1ccccc1C(=O)Nc1ccc(S(=O)(=O)N2CCCC2)cc1 ?
HSF-1 act: 2.6; HSF1 inh: 2.3; Lmaj promast: -0.7; T cruzi repl: 2.1; Hsp70 act: 0.0

What do the screens show for `CC(C)CNC(=O)C(=O)NCC1OCCCN1S(=O)(=O)c1cccs1` (stereo not given)?
HSF-1 act: -3.0; HSF1 inh: 0.3; T cruzi repl: 6.0

What do the screens show for `O=C(Nc1ccccc1N1CCOCC1)c1ccccc1NS(=O)(=O)c1ccc(F)c(F)c1`?
HSF-1 act: 18.6; HSF1 inh: 5.9; Lmaj promast: 2.4; T cruzi repl: -22.1; Hsp70 act: -0.4

What do the screens show for `Cc1cccc(-n2cc(-c3ccccc3)c3c(NN4CCOCC4)ncnc32)c1`?
HSF-1 act: -0.3; HSF1 inh: 2.9; Lmaj promast: 62.7*; T cruzi repl: 14.2; Hsp70 act: -0.3

How did CC1(C)C2CCC(C2)C1C/C=N/NC(N)=S (stereo not given) do in these assays?
HSF-1 act: 20.9; HSF1 inh: 2.4; T cruzi repl: 41.3

How did CC(NC=C1C(=O)OC(C)(C)OC1=O)C(=O)O (stereo not given) do in these assays?
HSF-1 act: 15.0; HSF1 inh: -0.3; Lmaj promast: -0.4; T cruzi repl: 55.3*; Hsp70 act: -0.3

What do the screens show for `Cc1ccc(/C([O-])=C(/C(=S)NCc2ccc3c(c2)OCO3)[n+]2ccc(N(C)C)cc2)c(C)c1`?
HSF-1 act: -4.6; HSF1 inh: -2.3; Lmaj promast: -9.3; T cruzi repl: inconclusive; Hsp70 act: 0.0

What do the screens show for `N/C(=N\NC(=O)c1cccs1)c1cc2cc(Cl)ccc2oc1=O`?
HSF-1 act: -1.0; HSF1 inh: 6.2; T cruzi repl: -1.2

Compound activity as filed in PubChem.
